The source of these data is ChEMBL document CHEMBL1132567, “Structure-activity studies of conantokins as human N-methyl-D-aspartate receptor modulators” (J Med Chem, 1999).

The pIC50 is the IC50 on a negative log10 scale, so that one unit is a factor of ten.

pIC50: −log10 of the molar value. Starred links: 1 amine or outer side, 2 acyl side, 3 side chain; linkers in the order of their positions; H or OH if unused. Positions of bridges follow the written chain, without caps; N, C: chain ends. Non-standard residues stand in square brackets, D forms with d. Residues, ends and D or L forms follow the SMILES beside them. X1 = NC(=O)CC[C@@H](C(=O)[*:2])[C@H](CC(N)=O)N[*:1]; NMeN = CN[C@@H](CC(N)=O)C(=O)O Some results are limits rather than exact numbers.

Experiment [1] deals with Glutamate [NMDA] receptor. The experiment can be described thus: The compound was tested for the inhibitory activity against N-methyl-D-aspartate glutamate receptor from mid-frontal region of human brain by measuring spermine-enhanced [3H]- MK-801 binding. The method in brief:
(§1)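 Crude synaptosomal membranes from the named human brain region, frozen at -70°C, then washed in water and in 5 mM Tris-HCl pH 7.4. Duplicate tubes at room temperature held membranes (about 0.25 mg/mL protein), 30 μM spermine, 2 nM [3H]MK-801 and peptide at 10^-9–10^-4 M, without added Ca2+ or with 1.5 mM CaCl2. Nonspecific binding was taken with 3 μM unlabeled MK-801. After 45 min, samples were filtered onto GF/B and counted by scintillation.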

Experiment [2] has as its target Glutamate [NMDA] receptor. Briefly: The compound was tested for the inhibitory activity against N-methyl-D-aspartate glutamate receptor from sensorimotor gyri region of human brain by measuring spermine-enhanced [3H]- MK-801 binding. The gist of the method: as §1
The target in experiment [3] is Glutamate [NMDA] receptor. Briefly: The compound was tested for the inhibitory activity against N-methyl-D-aspartate glutamate receptor from superior temporal region of human brain by measuring spermine-enhanced [3H]- MK-801 binding. The method in brief:
as §1

As to `CC[C@@H](C)[C@H](NC(=O)[C@H](CC(C)C)NC(=O)[C@@H]1CCC(=O)NCCCC[C@H](NC(=O)[C@H](CCC(N)=O)NC(=O)[C@H](CC(C)C)NC(=O)[C@H](CCC(=O)O)NC(=O)[C@H](CCC(=O)O)NC(=O)[C@H](CCC(=O)O)NC(=O)CN)C(=O)N[C@@H](CC(N)=O)C(=O)N[C@H](CCC(N)=O)C(=O)N1)C(=O)N[C@@H](CCCN=C(N)N)C(=O)N[C@@H](CCC(=O)O)C(=O)N[C@@H](CCCCN)C(=O)N[C@@H](CO)C(=O)N[C@@H](CC(N)=O)C(N)=O`, the pIC50 in experiment [1] was 5.07.

For the compound `CC[C@H](C)[C@H](NC(=O)[C@H](CC(C)C)NC(=O)[C@H](CCC(=O)O)NC(=O)[C@H](CCC(N)=O)NC(=O)[C@H](CC(N)=O)NC(=O)[C@H](C)NC(=O)[C@H](CCC(N)=O)NC(=O)[C@H](CC(C)C)NC(=O)[C@H](CCC(=O)O)NC(=O)[C@H](CCC(=O)O)NC(=O)[C@H](CCC(=O)O)NC(=O)CN)C(=O)N[C@@H](CCCN=C(N)N)C(=O)N[C@@H](CCC(=O)O)C(=O)N[C@@H](CCCCN)C(=O)N[C@@H](CO)C(=O)N[C@@H](CC(N)=O)C(N)=O`, the negative-log IC50 (pIC50) in experiment [2] was 6.12; in experiment [3] it was 5.77; in experiment [1], 5.47.

For H-GEEEYQKNQELIREKSN-NH2, the figures for the negative-log IC50 (pIC50) in experiment [2], in experiment [3] and in experiment [1] were 7.33, 7.25 and 7.00, respectively.

On to `CSCC[C@H](NC(=O)[C@H](CCCCN)NC(=O)[C@H](CCC(N)=O)NC(=O)[C@H](Cc1ccc(O)cc1)NC(=O)[C@H](CCC(=O)O)NC(=O)[C@H](CCC(=O)O)NC(=O)[C@H](CCC(=O)O)NC(=O)CN)C(=O)N[C@@H](CC(C)C)C(=O)N[C@@H](CCC(=O)O)C(=O)N(C)[C@@H](CC(N)=O)C(=O)N[C@@H](CC(C)C)C(=O)N[C@@H](CCCN=C(N)N)C(=O)N[C@@H](CCC(=O)O)C(=O)N[C@@H](C)C(=O)N[C@@H](CCC(=O)O)C(=O)N[C@H](C(=O)N[C@@H](CCCCN)C(=O)N[C@@H](CCCCN)C(=O)N[C@@H](CC(N)=O)C(=O)N[C@@H](C)C(N)=O)C(C)C` (H-GEEEYQKMLE[NMeN]LREAEVKKNA-NH2), for which the pIC50 in experiment [1] was 6.90.

`CC[C@H](C)[C@@H]1NC(=O)[C@H](CC(C)C)NC(=O)[C@@H](NC(=O)[C@H](CCC(N)=O)[C@H](CC(N)=O)NC(=O)[C@H](C)NC(=O)[C@H](CCC(N)=O)NC(=O)[C@H](CC(C)C)NC(=O)[C@H](CCC(=O)O)NC(=O)[C@H](CCC(=O)O)NC(=O)[C@H](CCC(=O)O)NC(=O)CN)CCC(=O)NCCCC[C@@H](C(=O)N[C@@H](CCC(=O)O)C(=O)N[C@@H](CCCCN)C(=O)N[C@@H](CO)C(=O)N[C@@H](CC(N)=O)C(N)=O)NC1=O` (H-GEEELQA[X1]ELIKEKSN-NH2; lactam 9-12): in experiment [1], the negative logarithm of the IC50 (pIC50) was below 4.70.

As for H-GEEELQEN-NH2, the pIC50 in experiment [2] was 7.24; in experiment [3] it was 7.64; in experiment [1], 7.03.

As for H-GEEELQEDQELIREKSD-NH2, the pIC50 in experiment [2] is 7.74; in experiment [3], 8.05; in experiment [1], 7.70.

Turning to H-GEEEYQANQELIREKSN-NH2, the pIC50 in experiment [2] is 6.32; in experiment [3] it was 6.24; in experiment [1], 6.26.

As for `CC[C@@H](C)[C@H](NC(=O)[C@H](CC(C)C)NC(=O)[C@H](CCC(=O)O)[C@H](CCC(N)=O)NC(=O)[C@H](CC(N)=O)NC(=O)[C@H](CCC(=O)O)NC(=O)[C@H](CCC(N)=O)NC(=O)[C@H](CC(C)C)NC(=O)[C@H](CCC(=O)O)NC(=O)[C@H](CCC(=O)O)NC(=O)[C@H](CCC(=O)O)NC(=O)CN)C(=O)N[C@@H](CCCN=C(N)N)C(=O)N[C@@H](CCC(=O)O)C(=O)N[C@@H](CCCCN)C(=O)N[C@@H](CO)C(=O)N[C@@H](CC(N)=O)C(N)=O`, the negative-log IC50 (pIC50) in experiment [2] was 7.23; in experiment [3], 7.68; in experiment [1], 7.16.

Take `CC[C@H](C)[C@H](NC(=O)[C@H](CC(C)C)NC(=O)[C@H](CCC(=O)O)NC(=O)[C@H](CCC(N)=O)NC(=O)[C@H](CC(N)=O)NC(=O)[C@H](CCCCN)NC(=O)[C@H](CCC(N)=O)NC(=O)[C@H](CC(C)C)NC(=O)[C@H](CCC(=O)O)NC(=O)[C@H](CCC(=O)O)NC(=O)[C@H](CCC(=O)O)NC(=O)CN)C(=O)N[C@@H](CCCN=C(N)N)C(=O)N[C@@H](CCC(=O)O)C(=O)N[C@@H](CCCCN)C(=O)N[C@@H](CO)C(=O)N[C@@H](CC(N)=O)C(N)=O`: the pIC50 in experiment [1] is 4.96.
